Converted amounts (≈) assume the structure as drawn.
Legend:
Type in all cases: functional
Enterococcus faecalis [1] = test: Antibacterial activity against vancomycin-susceptible Enterococcus faecalis clinical isolate by broth microdilution method
Outline: (§1)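 MICs by CLSI broth microdilution in frozen trays pre-loaded with serial dilutions of each agent. Quality-control strains run in parallel: E. faecalis ATCC 29212 and ATCC 51299, S. aureus ATCC 29213, S. pneumoniae ATCC 49619. Comparator susceptibility categories follow CLSI breakpoints. Methicillin resistance in staphylococci assigned from the oxacillin MIC.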

Enterococcus faecalis [2] = test: Antibacterial activity against vancomycin- and teichoplanin-nonsusceptible Enterococcus faecalis clinical isolate by broth microdilution method; outline: as §1
Enterococcus faecalis [3] = test: Antibacterial activity against vancomycin-resistant and teichoplanin-susceptible Enterococcus faecalis clinical isolate by broth microdilution method; outline: as §1
Enterococcus faecium [4] = test: Antibacterial activity against vancomycin-susceptible Enterococcus faecium clinical isolate by broth microdilution method
Outline: (§2)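 MIC by CLSI broth microdilution in frozen microtiter trays holding serial dilutions of each agent, prepared from standard laboratory powders. E. faecalis ATCC 29212 and ATCC 51299, S. aureus ATCC 29213 and S. pneumoniae ATCC 49619 run in parallel as quality-control strains. Comparator susceptibility interpreted with CLSI breakpoints.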

Enterococcus faecium [5] = test: Antibacterial activity against vancomycin- and teichoplanin-nonsusceptible Enterococcus faecium clinical isolate by broth microdilution method; outline: as §1
Enterococcus faecium [6] = test: Antibacterial activity against vancomycin-resistant and teichoplanin-susceptible Enterococcus faecium clinical isolate by broth microdilution method; outline: as §1
Streptococcus pyogenes = test: Antibacterial activity against Streptococcus pyogenes clinical isolate by broth microdilution method; outline: as §2
Streptococcus agalactiae = test: Antibacterial activity against Streptococcus agalactiae clinical isolate by broth microdilution method; outline: as §2
[7] = Antibacterial activity against Streptococcus sp. Group C clinical isolate by broth microdilution method; outline: as §2
Streptococcus sp. [8] = test: Antibacterial activity against Streptococcus sp. Group F clinical isolate by broth microdilution method
Outline: (§3)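 MIC by CLSI broth microdilution in frozen microtiter trays holding serial dilutions of each agent, prepared from standard laboratory powders. Comparator susceptibility interpreted with CLSI breakpoints.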

[9] = Antibacterial activity against Streptococcus sp. Group G clinical isolate by broth microdilution method; outline: as §2
Streptococcus equinus = test: Antibacterial activity against Streptococcus bovis clinical isolate by broth microdilution method; outline: as §2
[10] = test system: Streptococcus constellatus; test: Antibacterial activity against Streptococcus constellatus clinical isolate by broth microdilution method; outline: as §2
[11] = test system: Streptococcus intermedius; test: Antibacterial activity against Streptococcus intermedius clinical isolate by broth microdilution method; outline: as §2
Streptococcus mitis = test: Antibacterial activity against Streptococcus mitis clinical isolate by broth microdilution method; outline: as §2
Streptococcus oralis = test: Antibacterial activity against Streptococcus oralis clinical isolate by broth microdilution method; outline: as §2
Streptococcus sanguinis = test: Antibacterial activity against Streptococcus sanguinis clinical isolate by broth microdilution method; outline: as §2
Streptococcus sp. [12] = test: Antibacterial activity against Streptococcus sp. clinical isolate by broth microdilution method; outline: as §3
Streptococcus pneumoniae [13] = test: Antibacterial activity against penicillin susceptible Streptococcus pneumoniae clinical isolate by broth microdilution method; outline: as §1
Streptococcus pneumoniae [14] = test: Antibacterial activity against penicillin intermediate Streptococcus pneumoniae clinical isolate by broth microdilution method; outline: as §1
Streptococcus pneumoniae [15] = test: Antibacterial activity against penicillin resistant Streptococcus pneumoniae clinical isolate by broth microdilution method; outline: as §1

SMILES: CC1(C)S[C@@H]2[C@H](NC(=O)[C@H](N)c3ccccc3)C(=O)N2[C@H]1C(=O)O [AMPICILLIN]
- MIC50 (Enterococcus faecalis [1]): 1 µg/mL (≈ 2.86 µM)
- MIC90 (Enterococcus faecalis [1]): 1 µg/mL (≈ 2.86 µM)
- MIC50 (Enterococcus faecalis [2]): 1 µg/mL (≈ 2.86 µM)
- MIC90 (Enterococcus faecalis [2]): 2 µg/mL (≈ 5.72 µM)
- MIC (Enterococcus faecalis [3]): 0.5 µg/mL (≈ 1.43 µM)
- MIC50 (Enterococcus faecium [4]): 128 µg/mL (≈ 366 µM)
- MIC90 (Enterococcus faecium [4]): > 128 µg/mL
- MIC50 (Enterococcus faecium [5]): 128 µg/mL (≈ 366 µM)
- MIC90 (Enterococcus faecium [5]): > 128 µg/mL
- MIC50 (Enterococcus faecium [6]): 128 µg/mL (≈ 366 µM)

SMILES: C[C@H]1COc2c(N3CCN(C)CC3)c(F)cc3c(=O)c(C(=O)O)cn1c23.C[C@H]1COc2c(N3CCN(C)CC3)c(F)cc3c(=O)c(C(=O)O)cn1c23.O [LEVOFLOXACIN]
- MIC50 (Streptococcus pyogenes): 0.5 µg/mL
- MIC90 (Streptococcus pyogenes): 1 µg/mL
- MIC50 (Streptococcus agalactiae): 0.5 µg/mL
- MIC90 (Streptococcus agalactiae): 1 µg/mL
- MIC50 [7]: 0.5 µg/mL
- MIC90 [7]: 0.5 µg/mL
- MIC50 (Streptococcus sp. [8]): 0.5 µg/mL
- MIC90 (Streptococcus sp. [8]): 0.5 µg/mL
- MIC50 [9]: 0.5 µg/mL
- MIC90 [9]: 0.5 µg/mL
- MIC50 (Streptococcus equinus): 0.5 µg/mL
- MIC90 (Streptococcus equinus): 1 µg/mL
- MIC50 [10]: 0.5 µg/mL
- MIC90 [10]: 1 µg/mL
- MIC50 [11]: 0.5 µg/mL
- MIC90 [11]: 1 µg/mL
- MIC50 (Streptococcus mitis): 0.5 µg/mL
- MIC90 (Streptococcus mitis): 1 µg/mL
- MIC50 (Streptococcus oralis): 0.5 µg/mL
- MIC90 (Streptococcus oralis): 1 µg/mL
- MIC50 (Streptococcus sanguinis): 0.5 µg/mL
- MIC90 (Streptococcus sanguinis): 1 µg/mL
- MIC50 (Streptococcus sp. [12]): 0.5 µg/mL
- MIC90 (Streptococcus sp. [12]): 1 µg/mL
- MIC50 (Streptococcus pneumoniae [13]): 1 µg/mL
- MIC90 (Streptococcus pneumoniae [13]): 1 µg/mL
- MIC50 (Streptococcus pneumoniae [14]): 0.5 µg/mL
- MIC90 (Streptococcus pneumoniae [14]): 1 µg/mL
- MIC50 (Streptococcus pneumoniae [15]): 0.5 µg/mL
- MIC90 (Streptococcus pneumoniae [15]): 1 µg/mL
